A short description of data set [1]: Solubility was determined. The format is physicochemical.
Data set [2] is described as follows: Cmax in rat p.o. at 20 mg/kg concentration. Also on record: dose 20 mg/kg, route oral. Type of data set: ADME, organism-based. To be noted: in vivo, po. The essentials:
(§1)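 Single-dose rat pharmacokinetics: intravenous 2 mg/kg in 25% (w/v) hydroxypropyl-β-cyclodextrin/Sorenson's phosphate buffer (pH 5.5), or oral 20 mg/kg. Oral parameters are Cmax, AUC0-∞ and 24 h blood level. Intravenous parameters are clearance, terminal half-life and Vdss. Bioavailability (F) is derived from the oral and intravenous arms.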

Data set [3] can be described thus: Vdss in rat i.v. at 2 mg/kg concentration. The arrangement: dose 2 mg/kg, route intravenous. The format is ADME, organism-based. As to conditions: in vivo, iv, read-out: Vdss. The essentials: as §1
Another data set concerns A549. The experiment in a line: In vitro inhibitory concentration against proliferation of A459 cell line. To be noted: Homo sapiens.
Data set [4] addresses Vascular endothelial growth factor receptor 1 (Homo sapiens, UniProt P17948). The experiment in a line: Inhibition of Vascular endothelial growth factor receptor 1.
Data set [5] can be described thus: Half life in rat i.v. at 2 mg/kg concentration. Type of data set: ADME, organism-based. Also on record: dose 2 mg/kg, route intravenous. As to conditions: in vivo, iv. The essentials:
as §1

The nature of data set [6]: C24h in rat p.o. at 20 mg/kg concentration. Type of data set: ADME, organism-based. Also on record: dose 20 mg/kg, route oral. To be noted: in vivo, po, read-out: C24h. The essentials: as §1
Data set [7] concerns the target Vascular endothelial growth factor receptor 2 (Homo sapiens, UniProt P35968). Nature of the data set: In vitro inhibitory concentration against VEGF receptor 2. In short, it runs like this:
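KDR kinase selectivity assay, using a previously reported method. IC50 is the mean of at least three independent dose-response curves.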

The nature of data set [8]: Bioavailability in rat (dose 20 mg/kg p.o.). To be noted: in vivo, po.
Data set [9] is described as follows: Cl in rat i.v. at 2 mg/kg concentration. The format is ADME, organism-based. The arrangement: dose 2 mg/kg, route intravenous. As to conditions: in vivo, iv. The essentials: as §1
A further data set concerns the target Angiopoietin-1 receptor (Homo sapiens, UniProt Q02763). The experiment in a line: Inhibition of Tyrosine protein kinase receptor TIE-2.
For a further data set, the species on record is Rattus norvegicus. The experiment in a line: Percentage in free rat serum was determined. The format is ADME, organism-based.
For data set [10], the target named is Fibroblast growth factor receptor 1 (Homo sapiens, UniProt P11362). The experiment in a line: In vitro inhibition of Fibroblast growth factor receptor (FTK).
Data set [11] can be described thus: pKa was determined. Type of data set: physicochemical.
Data set [12] in a line: AUC in rat p.o. at 20 mg/kg concentration. Type of data set: ADME, organism-based. The arrangement: dose 20 mg/kg, route oral. As to conditions: plasma, po. In short, it runs like this:
as §1

For data set [13], the target named is Proto-oncogene tyrosine-protein kinase Src (Homo sapiens, UniProt P12931). The experiment in a line: In vitro inhibitory concentration against src-tyrosine kinase.
The nature of data set [14]: Total body clearance in rat i.v. at 2 mg/kg concentration. Type of data set: ADME, organism-based. The arrangement: dose 2 mg/kg, route intravenous. To be noted: in vivo, iv. The essentials: as §1

Consider 28 compounds from ChEMBL document CHEMBL1148412, “Discovery of a new class of anilinoquinazoline inhibitors with high affinity and specificity for the tyrosine kinase domain of c-Src” (J Med Chem, 2004).

In brackets after ≈: the same amount, converted by molar mass. Some results are limits rather than exact numbers.

Sequence of Vascular endothelial growth factor receptor 1 (P17948 whole entry): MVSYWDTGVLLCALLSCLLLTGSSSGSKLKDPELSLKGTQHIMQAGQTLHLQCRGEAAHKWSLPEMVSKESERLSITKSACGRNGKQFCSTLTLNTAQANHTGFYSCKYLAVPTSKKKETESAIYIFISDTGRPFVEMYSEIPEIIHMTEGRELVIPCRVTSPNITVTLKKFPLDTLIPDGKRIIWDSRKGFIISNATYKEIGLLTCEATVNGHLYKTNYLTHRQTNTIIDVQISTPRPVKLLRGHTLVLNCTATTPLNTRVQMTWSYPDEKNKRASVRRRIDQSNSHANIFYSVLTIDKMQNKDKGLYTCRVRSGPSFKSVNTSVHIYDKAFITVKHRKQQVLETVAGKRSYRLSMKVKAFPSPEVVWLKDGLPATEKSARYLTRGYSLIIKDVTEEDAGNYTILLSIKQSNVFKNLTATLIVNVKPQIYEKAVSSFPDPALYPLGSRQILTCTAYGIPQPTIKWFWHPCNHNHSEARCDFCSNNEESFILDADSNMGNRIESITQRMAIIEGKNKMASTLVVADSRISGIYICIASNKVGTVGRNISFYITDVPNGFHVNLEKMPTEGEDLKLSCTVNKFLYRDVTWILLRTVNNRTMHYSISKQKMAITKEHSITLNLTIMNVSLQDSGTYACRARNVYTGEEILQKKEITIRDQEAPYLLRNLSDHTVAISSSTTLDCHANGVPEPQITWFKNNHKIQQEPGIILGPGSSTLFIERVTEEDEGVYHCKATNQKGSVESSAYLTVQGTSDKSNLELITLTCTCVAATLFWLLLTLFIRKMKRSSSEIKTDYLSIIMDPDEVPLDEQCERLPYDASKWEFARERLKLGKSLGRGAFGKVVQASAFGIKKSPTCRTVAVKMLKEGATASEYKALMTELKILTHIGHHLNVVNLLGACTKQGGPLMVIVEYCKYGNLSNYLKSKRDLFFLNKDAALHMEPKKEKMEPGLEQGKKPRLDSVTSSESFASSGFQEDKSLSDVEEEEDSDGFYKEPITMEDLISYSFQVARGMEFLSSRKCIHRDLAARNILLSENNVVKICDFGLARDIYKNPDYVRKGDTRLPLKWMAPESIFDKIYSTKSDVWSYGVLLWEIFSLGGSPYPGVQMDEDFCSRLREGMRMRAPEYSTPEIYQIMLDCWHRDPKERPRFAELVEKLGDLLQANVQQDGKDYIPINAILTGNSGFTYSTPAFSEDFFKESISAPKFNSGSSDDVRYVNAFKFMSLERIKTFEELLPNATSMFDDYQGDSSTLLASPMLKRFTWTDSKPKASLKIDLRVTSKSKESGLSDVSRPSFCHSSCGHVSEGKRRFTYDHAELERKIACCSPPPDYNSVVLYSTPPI
Sequence of Vascular endothelial growth factor receptor 2 (P35968 whole entry): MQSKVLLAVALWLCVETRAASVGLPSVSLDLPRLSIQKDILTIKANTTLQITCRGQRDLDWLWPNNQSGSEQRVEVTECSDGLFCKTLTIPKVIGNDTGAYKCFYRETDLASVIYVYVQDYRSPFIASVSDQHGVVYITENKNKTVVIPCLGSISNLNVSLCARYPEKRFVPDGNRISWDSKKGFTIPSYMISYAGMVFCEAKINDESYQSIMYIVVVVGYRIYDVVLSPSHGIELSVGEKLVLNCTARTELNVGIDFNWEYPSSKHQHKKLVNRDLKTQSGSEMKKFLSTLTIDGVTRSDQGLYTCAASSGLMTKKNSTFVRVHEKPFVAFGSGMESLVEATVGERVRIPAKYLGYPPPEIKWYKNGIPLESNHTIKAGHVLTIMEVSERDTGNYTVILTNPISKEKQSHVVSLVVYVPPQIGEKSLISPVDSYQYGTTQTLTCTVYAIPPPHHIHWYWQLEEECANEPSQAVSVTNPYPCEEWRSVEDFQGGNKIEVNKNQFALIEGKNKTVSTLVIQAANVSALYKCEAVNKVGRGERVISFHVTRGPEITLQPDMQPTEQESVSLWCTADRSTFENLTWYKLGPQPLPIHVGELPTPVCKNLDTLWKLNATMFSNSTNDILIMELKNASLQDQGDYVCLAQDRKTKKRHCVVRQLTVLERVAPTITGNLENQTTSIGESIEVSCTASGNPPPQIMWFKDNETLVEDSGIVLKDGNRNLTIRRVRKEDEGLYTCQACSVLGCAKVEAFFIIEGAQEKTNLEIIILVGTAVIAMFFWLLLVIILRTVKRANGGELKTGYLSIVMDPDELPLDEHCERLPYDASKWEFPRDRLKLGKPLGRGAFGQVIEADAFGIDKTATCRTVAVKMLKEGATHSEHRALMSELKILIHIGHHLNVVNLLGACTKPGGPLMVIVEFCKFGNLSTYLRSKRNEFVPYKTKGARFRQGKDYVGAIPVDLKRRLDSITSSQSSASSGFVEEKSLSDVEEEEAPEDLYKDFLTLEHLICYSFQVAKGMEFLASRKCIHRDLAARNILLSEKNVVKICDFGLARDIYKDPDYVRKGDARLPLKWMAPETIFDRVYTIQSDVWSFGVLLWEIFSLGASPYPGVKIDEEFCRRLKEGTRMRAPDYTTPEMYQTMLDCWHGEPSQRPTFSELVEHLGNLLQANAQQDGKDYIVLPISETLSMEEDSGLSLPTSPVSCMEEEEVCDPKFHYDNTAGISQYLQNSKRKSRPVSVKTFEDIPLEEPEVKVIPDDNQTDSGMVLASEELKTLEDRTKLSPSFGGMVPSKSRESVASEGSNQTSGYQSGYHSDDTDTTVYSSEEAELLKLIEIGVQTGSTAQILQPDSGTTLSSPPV
Sequence of Fibroblast growth factor receptor 1 (P11362 whole entry): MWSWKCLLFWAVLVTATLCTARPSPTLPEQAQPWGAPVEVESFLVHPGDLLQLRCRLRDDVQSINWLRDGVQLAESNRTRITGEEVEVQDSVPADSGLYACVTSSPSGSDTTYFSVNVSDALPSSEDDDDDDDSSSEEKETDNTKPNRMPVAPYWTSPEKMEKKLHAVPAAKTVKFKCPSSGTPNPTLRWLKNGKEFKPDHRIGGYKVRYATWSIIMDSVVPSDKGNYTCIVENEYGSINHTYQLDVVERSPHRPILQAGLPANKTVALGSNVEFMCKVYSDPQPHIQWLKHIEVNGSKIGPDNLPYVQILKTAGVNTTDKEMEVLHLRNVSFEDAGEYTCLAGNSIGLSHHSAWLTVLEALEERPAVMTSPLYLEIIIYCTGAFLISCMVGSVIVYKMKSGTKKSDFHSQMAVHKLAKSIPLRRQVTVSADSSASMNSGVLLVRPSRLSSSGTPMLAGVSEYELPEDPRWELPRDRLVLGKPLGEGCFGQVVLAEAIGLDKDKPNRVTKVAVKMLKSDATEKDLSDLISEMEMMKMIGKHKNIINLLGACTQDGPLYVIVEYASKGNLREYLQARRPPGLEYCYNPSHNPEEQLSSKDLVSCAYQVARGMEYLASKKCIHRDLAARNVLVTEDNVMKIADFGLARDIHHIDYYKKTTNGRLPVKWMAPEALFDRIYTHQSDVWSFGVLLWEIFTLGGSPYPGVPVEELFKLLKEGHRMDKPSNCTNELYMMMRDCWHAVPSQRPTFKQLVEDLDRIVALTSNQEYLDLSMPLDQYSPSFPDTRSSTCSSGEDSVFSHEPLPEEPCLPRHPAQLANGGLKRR
Sequence of Proto-oncogene tyrosine-protein kinase Src (P12931 2-536 limits assumed): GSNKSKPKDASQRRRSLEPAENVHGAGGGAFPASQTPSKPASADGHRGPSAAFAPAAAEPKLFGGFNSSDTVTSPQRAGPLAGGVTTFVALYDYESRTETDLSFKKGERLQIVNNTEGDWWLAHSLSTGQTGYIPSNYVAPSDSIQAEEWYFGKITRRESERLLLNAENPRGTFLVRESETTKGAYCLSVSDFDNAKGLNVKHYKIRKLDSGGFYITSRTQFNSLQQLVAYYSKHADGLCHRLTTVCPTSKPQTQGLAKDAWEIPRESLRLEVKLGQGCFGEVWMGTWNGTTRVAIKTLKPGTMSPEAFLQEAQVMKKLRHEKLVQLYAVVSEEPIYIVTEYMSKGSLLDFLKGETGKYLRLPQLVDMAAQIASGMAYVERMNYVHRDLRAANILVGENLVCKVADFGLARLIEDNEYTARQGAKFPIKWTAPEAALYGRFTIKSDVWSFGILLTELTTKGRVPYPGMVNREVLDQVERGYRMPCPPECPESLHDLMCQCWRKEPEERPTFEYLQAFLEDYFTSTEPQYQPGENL

For the compound `COc1cc2c(Nc3c(Cl)ccc4c3OCO4)ncnc2cc1OCCCN1CCCCC1`, the solubility in data set [1] (read-out: S) is over 2000 µM. Further, the concentration in data set [2] peaked (Cmax) at 2960 nM. Further, the Vd in data set [3] is 14.4 L/kg. The half-maximal inhibitory concentration (IC50) (as a rule, the concentration that inhibits the measured activity by half) was 130 nM in the data set on A549; over 100000 nM in [4]; 2170 nM in [7]; 11300 nM at Angiopoietin-1 receptor; over 100000 nM in [10]; under 4 nM in [13]. Moreover, the half-life (commonly the time needed for the level to fall by half in the phase considered) in [5] was 5.8 h. Further, in [6], the concentration at 24 h worked out at 80 nM. In addition, the bioavailability (usually the share of a dose that reaches the circulation, judged against a reference dose that is usually intravenous) in data set [8] amounted to 86%. The clearance (commonly the rate of elimination divided by the concentration) in data set [9] amounted to 36 mL/min/kg. The compound also gave an Activity in the data set listed under Rattus norvegicus of 13.7%. Moreover, the pKa (usually the pH at which an ionisable group is half protonated) in [11] was found to be 9.7. In [12], the area under the curve (AUC) (as a rule, concentration integrated over time) amounted to 7900 ng·h/mL.

As for `COc1cc2c(Nc3cccc4ccoc34)ncnc2cc1OCCCN1CCOCC1`, the half-inhibitory concentration (IC50) is 410 nM in data set [7] and 30 nM in data set [13].

On to `COc1cc2c(Nc3c(Cl)ccc4ccoc34)ncnc2cc1OCCCN1CCOCC1`, for which the half-maximal inhibitory concentration (IC50) in the data set with A549 was 260 nM; in [7], 1380 nM; in data set [13], 10 nM.

Turning to `COc1cc2c(Nc3cccc4c3OCO4)ncnc2cc1OCCCN1CCOCC1`, the IC50 in the data set with A549 is 210 nM; in data set [7] it was 4960 nM; in [13] it was 14 nM.

Take `COc1cc2c(Nc3ccc4c(c3)OCO4)ncnc2cc1OCCCN1CCOCC1`: in data set [13], the IC50 came out at 760 nM.

In data set [13], `COc1cc2c(Nc3cccc4cc[nH]c34)ncnc2cc1OCCCN1CCOCC1` gave an IC50 of 260 nM.

As for `COc1cc2c(Nc3c(F)ccc4c3OCO4)ncnc2cc1OCCCN1CCOCC1`, the half-inhibitory concentration (IC50) with A549 turned out to be 450 nM; in data set [7], 8160 nM; in data set [13], 28 nM.

The compound `COc1cccc(Nc2ncnc3cc(OC)c(OC)cc23)c1` gave an IC50 in data set [13] of 253 nM.

As to `COc1cc2c(Nc3cccc4occc34)ncnc2cc1OCCCN1CCOCC1`, the values for the IC50 in [7] and in data set [13] were 250 nM and 16 nM, respectively.

`COc1ccccc1Nc1ncnc2cc(OCCCN3CCOCC3)c(OC)cc12` yielded a half-maximal inhibitory concentration (IC50) in [13] of 560 nM.

Regarding `COc1cc2c(Nc3cccc4c3OCCO4)ncnc2cc1OCCCN1CCOCC1`, half-maximal inhibition in data set [13] (IC50) required 370 nM.

For `COc1cccc(Nc2ncnc3cc(OCCCN4CCOCC4)c(OC)cc23)c1`, the IC50 came to 1050 nM in the data set on A549, 1110 nM in data set [7] and 37 nM in data set [13].

With `COc1cc2c(Nc3c(Br)ccc4c3OCO4)ncnc2cc1OCCCN1CCOCC1`, the figures for the IC50 (in the data set on A549; in data set [7]; in data set [13]) were 140 nM, 42600 nM and under 4 nM, respectively.

As to `COc1ccc(Nc2ncnc3cc(OCCCN4CCOCC4)c(OC)cc23)cc1`, in [13], the IC50 worked out at 477 nM.

`COc1cc2c(Nc3c(Cl)ccc4occc34)ncnc2cc1OCCCN1CCOCC1`: the IC50 in the data set with A549 was found to be 230 nM; in data set [7] it was 1230 nM; in data set [13] it was 10 nM.

On to `COc1cc2c(Nc3cccc4c3OC(F)(F)O4)ncnc2cc1OCCCN1CCOCC1`, for which, in data set [13], the IC50 was 270 nM.

As to `COc1cc2c(Nc3cccc4c3ccn4C)ncnc2cc1OCCCN1CCOCC1`, the 50% inhibitory concentration (IC50) stood at 420 nM in data set [7] and 40 nM in data set [13].

As to `COc1cc2c(Nc3cccc4c3OCC4)ncnc2cc1OCCCN1CCOCC1`, the IC50 in [13] was determined as 433 nM.

With `COc1ccc(Cl)c(Nc2ncnc3cc(OCCCN4CCOCC4)c(OC)cc23)c1`, the 50% inhibitory concentration (IC50) worked out at 310 nM in the data set with A549, 1180 nM in [7] and 10 nM in data set [13].

`COc1cc2c(Nc3cccc4[nH]ccc34)ncnc2cc1OCCCN1CCOCC1` displayed an IC50 in data set [13] of 177 nM.

In the case of `COc1cc2c(Nc3c(Cl)ccc4c3OCO4)ncnc2cc1OCCCN1CCOCC1`, in data set [1] (read-out: S), the solubility stood at 71 µM (≈ 33.6 µg/mL). Also, the half-maximal inhibitory concentration (IC50) in the data set with A549 was 180 nM; in [4], over 100000 nM; in data set [7], 17000 nM; on Angiopoietin-1 receptor, 17100 nM; in data set [10], over 100000 nM; in data set [13], under 4 nM. In addition, the Activity in the data set filed under Rattus norvegicus is reported as 10.5%. The same compound gave a pKa in [11] of 7.2.

Compound `CCOc1ccc(Cl)c(Nc2ncnc3cc(OCCCN4CCOCC4)c(OC)cc23)c1` came in with an IC50 in data set [13] of 963 nM.

For the compound `COc1cc2c(Nc3cccc4c(Cl)coc34)ncnc2cc1OCCCN1CCOCC1`, the IC50 is 100 nM in data set [7] and under 4 nM in data set [13].

In turn, `COc1cc2c(Nc3c(Cl)ccc4c3OCO4)ncnc2cc1OCc1ccnc(C#N)c1` showed a solubility in data set [1] of 10 µM (≈ 4.62 µg/mL). For the same compound, the IC50 with A549 stood at 230 nM; in [7], 77000 nM; in data set [13], 10 nM. This compound also yielded an Activity in the data set filed under Rattus norvegicus of 1.6%. Besides, the pKa in [11] came to 4.9.

As to `COc1cc2c(Nc3cccc4c(Cl)c[nH]c34)ncnc2cc1OCCCN1CCOCC1`, the IC50 is 980 nM with A549, 2320 nM in data set [7] and 20 nM in data set [13].

On to `COc1cc2ncnc(Nc3c(Cl)ccc4c3OCO4)c2cc1OCCCN1CCOCC1`, for which the half-inhibitory concentration (IC50) in the data set on A549 came to 1200 nM; in data set [7] it was 73800 nM; in data set [13], 50 nM.

Take `Clc1ccc2c(c1Nc1ncnc3cc(OCCCN4CCOCC4)ccc13)OCO2`: the concentration for half-maximal inhibition (IC50) in the data set with A549 is 670 nM; in data set [7], 91300 nM; in [13] it was 10 nM.

Take `COc1cc2c(Nc3c(Cl)ccc4c3OCO4)ncnc2cc1OCC1CCN(C)CC1`: the solubility in [1] (read-out: S) was over 3300 µM. Moreover, in [14], the clearance was found to be 49 mL/min/kg. In data set [2], the highest concentration (Cmax) – broadly, the peak of the concentration-time curve – came to 910 nM. Moreover, in [3], the Vd was found to be 17 L/kg. Further, the IC50 was 260 nM in the data set on A549, over 100000 nM in data set [4], 15600 nM in [7] and over 100000 nM in data set [10]. In data set [5], this compound gave a half-life of 5.7 h. For the same compound, the concentration at 24 h in [6] worked out at 60 nM. The same compound came in with a bioavailability in [8] of 37%. In addition, the Activity in the data set listed under Rattus norvegicus turned out to be 9.8%. Further, the pKa in data set [11] came to 9.4. The same compound registered an exposure (AUC) in data set [12] of 2500 ng·h/mL.
